Common to all, as to assay type: cell-based
Data set [1] has as its system HepG2. The data set can be described thus: Cytotoxicity against human HepG2 cells assessed as inhibition of mitochondrial respiratory chain complex I activity at 250 uM after 15 days relative to control. The note with it: hepg2, 360 h.
The subject of data set [2] is HepG2. The data set can be described thus: Cytotoxicity against human HepG2 cells assessed as inhibition of mitochondrial respiratory chain complex II activity after 15 days relative to control. The settings on record: hepg2, 360 h.
Data set [3] has as its system HepG2. The data set can be described thus: Cytotoxicity against human HepG2 cells assessed as inhibition of mitochondrial respiratory chain complex IV activity at 250 uM after 15 days relative to control. The note with it: hepg2, 360 h.
The test system of data set [4] is HepG2. The data set can be described thus: Cytotoxicity against human HepG2 cells assessed as inhibition of mitochondrial respiratory chain complex II activity at 250 uM after 15 days relative to control. The note with it: hepg2, 360 h.
Data set [5] relates to HepG2. Kind of data set: Cytotoxicity against human HepG2 cells assessed as inhibition of mitochondrial respiratory chain complex II activity at 50 uM after 15 days relative to control. The settings on record: hepg2, 360 h.
Data set [6] has as its system HepG2. Kind of data set: Cytotoxicity against human HepG2 cells assessed as reduction in viable cells upto 250 uM after 15 days by trypan blue dye exclusion assay relative to control. The note with it: hepg2, 360 h. In short, it runs like this: (§1)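 HepG2 cells seeded at 5 × 10⁵/ml in MEM with 10% FBS and 1 mM pyruvate. Exposed for 6, 9 and 15 days, with medium and drug renewed every 3 days. Viable cells counted by trypan blue exclusion on a hemocytometer and expressed as percent of 0.1% DMSO control; three independent experiments.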

Data set [7] concerns HepG2. The data set can be described thus: Cytotoxicity against human HepG2 cells assessed as increase in extracellular lactate secretion at 10 to 250 uM after 15 days relative to control. The note with it: hepg2, 360 h. The method, boiled down: (§2)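 Extracellular lactate in HepG2 culture medium measured with a lactic acid kit after 15 days of exposure. Medium and drug renewed every 3 days. Expressed as mg lactic acid per 10⁶ cells, then as percent of 0.1% DMSO vehicle control. n = 3.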

For data set [8], the system named is HepG2. Kind of data set: Cytotoxicity against human HepG2 cells assessed as reduction in mitochondrial DNA content at 250 uM after 15 days by RT-PCR method relative to control. Set-up: scale not given: the % may be the effect or the level left. The note with it: hepg2, 360 h. The method, boiled down: (§3)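 Total DNA extracted from HepG2 cells after 15-day exposure. Cells reseeded every 5 days; compounds added from 1,000× DMSO stocks, final DMSO 0.1%. Cytochrome b and actin copies measured by TaqMan real-time PCR against plasmid standard curves, 45 cycles. mtDNA/nDNA ratio expressed as percent of DMSO control; three independent experiments.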

Data set [9] deals with HepG2. Kind of data set: Cytotoxicity against human HepG2 cells assessed as inhibition of mitochondrial respiratory chain complex III activity at 10 uM after 15 days relative to control. The settings on record: hepg2, 360 h.
Data set [10] deals with HepG2. The data set can be described thus: Cytotoxicity against human HepG2 cells assessed as reduction in mitochondrial DNA content at 10 uM after 15 days by RT-PCR method relative to control. Set-up: scale not given: the % may be the effect or the level left. The settings on record: hepg2, 360 h. The method, boiled down:
as §3

Data set [11] deals with HepG2. The data set can be described thus: Cytotoxicity against human HepG2 cells assessed as inhibition of mitochondrial respiratory chain complex III activity at 50 uM after 15 days relative to control. The settings on record: hepg2, 360 h.
Data set [12] concerns HepG2. Kind of data set: Cytotoxicity against human HepG2 cells assessed as inhibition of mitochondrial respiratory chain complex IV activity at 10 uM after 15 days relative to control. The settings on record: hepg2, 360 h.
Data set [13] concerns HepG2. The data set can be described thus: Cytotoxicity against human HepG2 cells assessed as inhibition of mitochondrial respiratory chain complex I activity after 15 days relative to control. The note with it: hepg2, 360 h.
Data set [14] relates to HepG2. Kind of data set: Cytotoxicity against human HepG2 cells assessed as inhibition of mitochondrial respiratory chain complex I activity at 10 uM after 15 days relative to control. The note with it: hepg2, 360 h.
Data set [15] deals with HepG2. The data set can be described thus: Cytotoxicity against human HepG2 cells assessed as inhibition of mitochondrial respiratory chain complex I activity at 50 uM after 15 days relative to control. The settings on record: hepg2, 360 h.
Data set [16] relates to HepG2. The data set can be described thus: Cytotoxicity against human HepG2 cells assessed as mitochondrial swelling at 250 uM after 15 days by electron microscopy relative to control. The note with it: hepg2, 360 h. The method, boiled down:
(§4)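 HepG2 cells exposed 15 days, then fixed in 2.5% glutaraldehyde 1 h, postfixed in 1% osmium tetroxide 1 h, dehydrated through graded ethanol and propylene oxide, Epon-embedded, sectioned, and stained with uranyl acetate and lead citrate. Examined by transmission EM; >10 fields per treatment at low or high magnification; three independent experiments. DMSO 0.1% vehicle control.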

In data set [17] the test system is HepG2. The data set can be described thus: Cytotoxicity against human HepG2 cells assessed as reduction in mitochondrial DNA content at 50 uM after 15 days by RT-PCR method relative to control. Set-up: scale not given: the % may be the effect or the level left. The settings on record: hepg2, 360 h. In short, it runs like this: as §3
Data set [18] relates to HepG2. Kind of data set: Cytotoxicity against human HepG2 cells assessed as lipid droplet formation at 250 uM after 15 days by electron microscopy relative to control. The settings on record: hepg2, 360 h. The method, boiled down: as §4
In data set [19] the test system is HepG2. The data set can be described thus: Cytotoxicity against human HepG2 cells assessed as inhibition of mitochondrial respiratory chain complex III activity after 15 days relative to control. The note with it: hepg2, 360 h.
Data set [20] has as its system HepG2. Kind of data set: Cytotoxicity against human HepG2 cells assessed as inhibition of mitochondrial respiratory chain complex IV activity after 15 days relative to control. The note with it: hepg2, 360 h.
Data set [21] deals with HepG2. Kind of data set: Cytotoxicity against human HepG2 cells assessed as inhibition of mitochondrial respiratory chain complex IV activity at 50 uM after 15 days relative to control. The settings on record: hepg2, 360 h.
Data set [22] has as its system HepG2. Kind of data set: Cytotoxicity against human HepG2 cells assessed as inhibition of mitochondrial respiratory chain complex III activity at 250 uM after 15 days relative to control. The note with it: hepg2, 360 h.
Data set [23] concerns HepG2. The data set can be described thus: Cytotoxicity against human HepG2 cells assessed as inhibition of mitochondrial respiratory chain complex II activity at 10 uM after 15 days relative to control. The settings on record: hepg2, 360 h.
The subject of data set [24] is HepG2. Kind of data set: Cytotoxicity against human HepG2 cells assessed as disrupted mitochondrial cristae at 10 uM after 15 days by electron microscopy relative to control. The note with it: hepg2, 360 h. The method, boiled down: as §4
Data set [25] relates to HepG2. The data set can be described thus: Cytotoxicity against human HepG2 cells assessed as mitochondrial swelling at 10 uM after 15 days by electron microscopy relative to control. The settings on record: hepg2, 360 h. The method, boiled down: as §4
Data set [26] has as its system HepG2. Kind of data set: Cytotoxicity against human HepG2 cells assessed as increase in extracellular lactate secretion at 10 uM after 15 days relative to control. The note with it: hepg2, 360 h. In short, it runs like this: as §2
In data set [27] the test system is HepG2. The data set can be described thus: Cytotoxicity against human HepG2 cells assessed as reduction in viable cells at 10 uM after 15 days by trypan blue dye exclusion assay relative to control. The note with it: hepg2, 360 h. The method, boiled down: as §1
Data set [28] deals with HepG2. Kind of data set: Cytotoxicity against human HepG2 cells assessed as reduction in viable cells at 50 uM after 15 days by trypan blue dye exclusion assay relative to control. The note with it: hepg2, 360 h. In short, it runs like this: as §1
Data set [29] deals with HepG2. Kind of data set: Cytotoxicity against human HepG2 cells assessed as increase in extracellular lactate secretion at 50 uM after 15 days relative to control. The settings on record: hepg2, 360 h. In short, it runs like this:
as §2

Data set [30] relates to HepG2. The data set can be described thus: Cytotoxicity against human HepG2 cells assessed as slight increase in mitochondrial size at 50 uM after 15 days by electron microscopy relative to control. The settings on record: hepg2, 360 h. In short, it runs like this:
as §4

Data set [31] has as its system HepG2. The data set can be described thus: Cytotoxicity against human HepG2 cells assessed as reduction in viable cells at 50 uM after 6 days by trypan blue dye exclusion assay relative to control. The note with it: hepg2, 144 h. In short, it runs like this:
as §1

Take `COc1nc(N)nc2c1ncn2[C@H]1CC[C@@H](CO)O1` [METACAVIR]: the Activity entry is on record as “Toxic” in the data set with HepG2 [1]; “Dose-dependent effect” in the data set with HepG2 [2]; “Toxic” in the data set with HepG2 [3]; “Toxic” in the data set with HepG2 [4]; “Non-toxic” in the data set with HepG2 [5]; “Non-toxic” with HepG2 [6]. Further, the Activity entry is given as “Non-toxic” in the data set on HepG2 [7]; 60% in the data set with HepG2 [8]; “Non-toxic” in the data set on HepG2 [9]; “Non-toxic” with HepG2 [10]; “Toxic” in the data set with HepG2 [11]; “Non-toxic” in the data set on HepG2 [12]. Further, the Activity entry is given as “Dose-dependent effect” in the data set with HepG2 [13]; “Non-toxic” in the data set on HepG2 [14]; “Toxic” with HepG2 [15]; “Toxic” in the data set on HepG2 [16]; 80% in the data set with HepG2 [17]; “Toxic” in the data set with HepG2 [18]. Further, the Activity entry is given as “Dose-dependent effect” with HepG2 [19]; “Dose-dependent effect” in the data set with HepG2 [20]; “Toxic” in the data set with HepG2 [21]; “Toxic” with HepG2 [22]; “Non-toxic” with HepG2 [23].

Consider `Nc1ccn([C@H]2CC[C@@H](CO)O2)c(=O)n1` [ZALCITABINE], for which the Activity result is “Toxic” in the data set with HepG2 [9]; 3% with HepG2 [10]; “Toxic” in the data set on HepG2 [24]; “Toxic” with HepG2 [25]; “Toxic” in the data set with HepG2 [12]; “Toxic” in the data set on HepG2 [14]. Further, the Activity in the data set with HepG2 [26] is 170%; with HepG2 [27] it was less than 30%; in the data set with HepG2 [23], “Toxic”.

As for `Cc1cn([C@H]2C[C@H](N=[N+]=[N-])[C@@H](CO)O2)c(=O)[nH]c1=O` [ZIDOVUDINE], the Activity result in the data set with HepG2 [5] is on record as “Toxic”; in the data set on HepG2 [28], 60%; in the data set on HepG2 [29], 300%; in the data set with HepG2 [30], “Toxic”; in the data set on HepG2 [11], “Toxic”; in the data set on HepG2 [15] it was “Toxic”. The values for the Activity entry in the data set with HepG2 [17], in the data set on HepG2 [31] and in the data set on HepG2 [21] were “Non-toxic”, “Toxic” and “Toxic”, respectively.

Source of the values: ChEMBL document CHEMBL1687798, “In vitro mitochondrial toxicity of metacavir, a new nucleoside reverse transcriptase inhibitor for treatment of hepatitis B virus” (Antimicrob Agents Chemother, 2010).
